In the array DNA melting data of Ke et al. (doi:10.1101/2024.01.08.574731) one finds folding enthalpy and Tm data, which are given here for 36 sequences.

Data set [1] can be described thus: folding enthalpy; higher = less favourable; fluorescence melt of hairpins on a sequencing array, two-state fit. The conditions noted are these: sodium 0.088 M. In a few lines:
(§1)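 Cy3 fluorescence of library hairpins on a sequenced MiSeq flow cell, with annealed Cy3 and quencher oligos, was imaged in 50 mM Na-HEPES pH 8.0, 25 mM NaCl in 2.5 °C steps up to 60 °C. Signals were normalised to pre-quench Cy3 and to control variants. Melting temperature and folding enthalpy came from bootstrapped two-state fits, inverse-variance combined over four replicates. Fitted temperatures were raised by 9.35 °C to match UV melts.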

Data set [2] can be described thus: melting temperature; fluorescence melt of hairpins on a sequencing array, two-state fit, raised by 9.35 °C to match UV melts. The conditions noted are these: sodium 0.088 M. A digest of the protocol:
as §1

Regarding GGAGAACGAAAGTTTTCC (((.(((....))).))), the folding enthalpy in data set [1] is -29.2 kcal/mol. The Tm in data set [2] worked out at 47.4 °C.
The corresponding values for GGAGAAGCGAAAGCTTCC (((..(((....)))))) are -9.26 kcal/mol and 42.7 °C.
The corresponding values for GGAGAAGGAAACTTCTCC (((((((....))))))) are -43.1 kcal/mol and 57.7 °C.
The matching figures for GGAGAAGGAAACTTCTTC (.(((((....))))).): -23.1 kcal/mol and 36.7 °C.
Take GGAGACACGAAAGTGTCC (((..(((....)))))): in data set [1], the folding enthalpy was -8.97 kcal/mol. The Tm in data set [2] came to 44.1 °C.
The matching figures for GGAGACCCGAAAGGGTCC (((..(((....)))))): -7.91 kcal/mol and 47.6 °C.
The matching figures for GGAGACCGAAAGGTATCC (((.(((....))).))): -41.4 kcal/mol and 61.4 °C.
The corresponding values for GGAGACGAAAGTCAATCC ((((((....)))..))) are -15.1 kcal/mol and 31 °C.
Take GGAGACGAAAGTCACTCC ((((((....)))..))): the folding enthalpy in data set [1] was -13.3 kcal/mol. The Tm in data set [2] is 37.6 °C.
The corresponding values for GGAGACGAAAGTCATTCC ((((((....)))..))) are -12 kcal/mol and 29.6 °C.
The corresponding values for GGAGACGAAAGTCGATCC ((((((....)))..))) are -13 kcal/mol and 44 °C.
The matching figures for GGAGACGCGAAAGCGTCC (((..(((....)))))): -7.09 kcal/mol and 45.3 °C.
GGAGACGGAAACGCCTCC ((((.((....)).)))): the folding enthalpy in data set [1] is -48.4 kcal/mol. The Tm in data set [2] came to 51.4 °C.
The matching figures for GGAGACGGAAACGTCTTC (.(((((....))))).): -17.4 kcal/mol and 50.7 °C.
The matching figures for GGAGATACGAAAGTATCC (((..(((....)))))): -12.7 kcal/mol and 40.9 °C.
The matching figures for GGAGATCCGAAAGGATCC (((..(((....)))))): -9.31 kcal/mol and 42 °C.
Turning to GGAGATCGAAAGATGTCC (((.(((....))).))), the folding enthalpy in data set [1] is -29.5 kcal/mol. In addition, the Tm in data set [2] stood at 50.4 °C.
The matching figures for GGAGCACGAAAGTGATCC (((.(((....))).))): -38.3 kcal/mol and 66.2 °C.
The corresponding values for GGAGCACGAAAGTGTCC (((.(((....)))))) are -16.4 kcal/mol and 48.5 °C.
In the case of GGAGCAGGAAACTGCTTC (.(((((....))))).), the folding enthalpy in data set [1] is -26.4 kcal/mol. For the same sequence, in data set [2], the Tm came out at 51.7 °C.
The corresponding values for GGAGCAGGAAACTGTTCC (((.(((....))).))) are -29.5 kcal/mol and 48 °C.
The matching figures for GGAGCCGAAAGGCAATCC ((((((....)))..))): -11.2 kcal/mol and 38 °C.
The matching figures for GGAGCCGAAAGGCACTCC ((((((....)))..))): -11.1 kcal/mol and 39.9 °C.
On to GGAGCCGAAAGGCAGTCC ((((((....)))..))), for which, in data set [1], the folding enthalpy is -13.2 kcal/mol. For the same sequence, the Tm in data set [2] came to 36.1 °C.
Consider GGAGCCGAAAGGCGATCC ((((((....)))..))), for which, in data set [1], the folding enthalpy is -9.49 kcal/mol. Besides, the Tm in data set [2] is 51.6 °C.
The matching figures for GGAGCCGAAAGGCGTTCC ((((((....)))..))): -10.1 kcal/mol and 40 °C.
The corresponding values for GGAGCGGGAAACCGCTTC (.(((((....))))).) are -16.6 kcal/mol and 58.2 °C.
On to GGAGCTCGAAAGAGTTCC (((.(((....))).))), for which the folding enthalpy in data set [1] was -42.9 kcal/mol. The Tm in data set [2] came to 57.4 °C.
For GGAGCTGGAAACGGCTCC (((((.(....).))))), the folding enthalpy in data set [1] was -48.2 kcal/mol. Besides, in data set [2], the Tm worked out at 59.9 °C.
Turning to GGAGGACGAAAGTCTCC (((.(((....)))))), the folding enthalpy in data set [1] is -22.6 kcal/mol. Further, the Tm in data set [2] is 50.5 °C.
The matching figures for GGAGGAGAAATCCTCC ((((((....)))))): -40.8 kcal/mol and 54.4 °C.
In the case of GGAGGCGAAAGCCATCC ((((((....))).))), the folding enthalpy in data set [1] is -14.7 kcal/mol. Further, the Tm in data set [2] was found to be 49.4 °C.
The corresponding values for GGAGGCGAAAGCCCTCC ((((((....))).))) are -18.1 kcal/mol and 61.1 °C.
The matching figures for GGAGGCGAAAGCCGATCC ((((((....)))..))): -9.71 kcal/mol and 51.8 °C.
The corresponding values for GGAGGCGAAAGCCGTCC ((((((....))).))) are -9.55 kcal/mol and 52.9 °C.
For GGAGGCGAAAGCCTGTCC ((((((....)))..))), in data set [1], the folding enthalpy is -8.31 kcal/mol. The Tm in data set [2] stood at 38 °C.
